Five molecules from ChEMBL document CHEMBL1141070, “Synthesis and biological activity of flurbiprofen analogues as selective inhibitors of beta-amyloid(1)(-)(42) secretion” (J Med Chem, 2005) can be followed below.

A value given as a limit tells only on which side of the number the result lay.

The nature of series [1]: In vivo steady state metabolic clearance of the compound. As to conditions: rat.
Another series concerns Caco-2. The experiment in a line: Permeability in the Caco-2 cell; high absorption. Format: ADME, cell-based. As to conditions: human. The essentials:
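Caco-2 monolayers on polycarbonate Transwell inserts, 2 h at 37 °C. Apical and basolateral solutions analysed by LC-MS/MS (SRM). Papp = Cb·Vb/(C0·A·t).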

The nature of series [2]: Elimination phase half-life after administration to rats at a dose of 2.5 mg/kg orally. Further details: dose 2.5 mg/kg, route oral. As to conditions: rat, in vivo, po. Format: ADME, organism-based.
A short description of series [3]: Total body clearance after administration to rats at a dose of 0.5 mg/kg intravenously. Further details: dose 0.5 mg/kg, route intravenous. As to conditions: rat, in vivo, iv. Format: ADME, organism-based.
Series [4] deals with T1, Amyloid-beta precursor protein (Homo sapiens, UniProt P05067). Description: Inhibitory concentration against beta-amyloid-42 (Abeta42) secretion was evaluated in human neuroglioma cells (H4-APP695NL). Format: functional, cell-based. In a few lines:
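H4-APP695NL human neuroglioma cells (APP695 Swedish K595N/M596L) seeded at 2 × 10^5/well and grown 24 h to confluence. Increasing compound concentrations added overnight; DMSO 1% as vehicle. Supernatant Aβ42 or Aβ40 measured by electrochemiluminescence immunoassay: biotinylated 4G8 plus C-terminus-specific rabbit antibodies, captured on streptavidin beads.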
Target sequence in this assay (P05067 18-770 limits assumed): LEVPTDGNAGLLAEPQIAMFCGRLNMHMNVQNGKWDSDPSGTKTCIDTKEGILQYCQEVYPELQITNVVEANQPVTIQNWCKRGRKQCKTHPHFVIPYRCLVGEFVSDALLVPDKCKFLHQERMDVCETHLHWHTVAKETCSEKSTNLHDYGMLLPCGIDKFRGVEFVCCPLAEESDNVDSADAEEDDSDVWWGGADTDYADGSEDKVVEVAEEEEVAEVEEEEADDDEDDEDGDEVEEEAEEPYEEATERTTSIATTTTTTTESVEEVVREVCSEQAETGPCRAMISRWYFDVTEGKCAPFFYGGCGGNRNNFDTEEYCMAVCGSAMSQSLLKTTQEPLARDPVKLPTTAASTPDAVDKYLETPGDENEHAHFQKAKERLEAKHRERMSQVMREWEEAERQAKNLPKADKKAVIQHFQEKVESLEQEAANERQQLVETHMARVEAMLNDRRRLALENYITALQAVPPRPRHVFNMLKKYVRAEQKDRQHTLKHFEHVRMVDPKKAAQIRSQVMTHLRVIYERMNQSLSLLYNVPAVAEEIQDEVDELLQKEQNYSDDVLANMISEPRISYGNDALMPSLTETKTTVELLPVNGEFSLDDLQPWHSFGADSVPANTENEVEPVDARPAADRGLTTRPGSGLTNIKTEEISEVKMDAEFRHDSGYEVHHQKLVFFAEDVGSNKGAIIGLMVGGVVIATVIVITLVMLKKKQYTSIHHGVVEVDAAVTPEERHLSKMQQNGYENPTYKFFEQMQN

A short description of series [5]: Maximal concentration in rats after 0.5 mg/kg intravenous dose. Format: ADME, organism-based. Further details: dose 0.5 mg/kg, route intravenous. As to conditions: rat, in vivo.
The nature of series [6]: Maximal concentration in rats after 2.5 mg/kg oral dose. As to conditions: rat, in vivo. Also on record: dose 2.5 mg/kg, route oral. Format: ADME, organism-based.
The nature of series [7]: Area under curve after administration to rats at adose of 0.5 mg/kg intravenously. Further details: dose 0.5 mg/kg, route intravenous. Format: ADME, organism-based. As to conditions: rat, in vivo, iv.
The nature of series [8]: Maximum time corresponding to maximum concentration after administration to rats at a dose of 2.5 mg/kg orally. Format: ADME, organism-based. Further details: dose 2.5 mg/kg, route oral. As to conditions: rat, in vivo, po.
Series [9] addresses T2, Prostaglandin G/H synthase 1 (Rattus norvegicus) (UniProt Q63921).
T2 sequence (whole entry): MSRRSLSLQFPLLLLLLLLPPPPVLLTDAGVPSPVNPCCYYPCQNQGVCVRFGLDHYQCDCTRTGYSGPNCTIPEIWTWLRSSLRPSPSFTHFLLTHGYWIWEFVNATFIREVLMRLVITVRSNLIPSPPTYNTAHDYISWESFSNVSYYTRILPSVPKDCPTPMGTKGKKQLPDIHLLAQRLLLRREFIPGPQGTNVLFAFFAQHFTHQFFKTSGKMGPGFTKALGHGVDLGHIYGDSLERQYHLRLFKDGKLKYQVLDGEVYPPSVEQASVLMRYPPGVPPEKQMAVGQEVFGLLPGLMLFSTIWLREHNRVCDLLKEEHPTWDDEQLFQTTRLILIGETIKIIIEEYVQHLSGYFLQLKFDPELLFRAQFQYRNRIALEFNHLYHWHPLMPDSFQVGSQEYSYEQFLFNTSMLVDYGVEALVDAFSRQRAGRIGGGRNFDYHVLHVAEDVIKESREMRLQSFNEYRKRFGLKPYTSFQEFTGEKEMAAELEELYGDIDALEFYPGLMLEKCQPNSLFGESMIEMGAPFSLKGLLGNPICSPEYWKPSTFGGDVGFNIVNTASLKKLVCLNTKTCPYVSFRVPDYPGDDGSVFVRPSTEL
The experiment in a line: Percent inhibition against cyclooxygenase-1 at 100 uM in rat blood. In a few lines: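 Fresh rat whole blood preincubated 1 h at 37 °C with compound (100 μM) or DMSO (0.3% final). Stimulated 30 min with A23187 calcium ionophore; plasma thromboxane B2 measured by radioimmunoassay.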

In series [10] the target is T1, Amyloid-beta precursor protein. As to conditions: at 100 µM.
Target sequence in this assay (P05067 whole entry): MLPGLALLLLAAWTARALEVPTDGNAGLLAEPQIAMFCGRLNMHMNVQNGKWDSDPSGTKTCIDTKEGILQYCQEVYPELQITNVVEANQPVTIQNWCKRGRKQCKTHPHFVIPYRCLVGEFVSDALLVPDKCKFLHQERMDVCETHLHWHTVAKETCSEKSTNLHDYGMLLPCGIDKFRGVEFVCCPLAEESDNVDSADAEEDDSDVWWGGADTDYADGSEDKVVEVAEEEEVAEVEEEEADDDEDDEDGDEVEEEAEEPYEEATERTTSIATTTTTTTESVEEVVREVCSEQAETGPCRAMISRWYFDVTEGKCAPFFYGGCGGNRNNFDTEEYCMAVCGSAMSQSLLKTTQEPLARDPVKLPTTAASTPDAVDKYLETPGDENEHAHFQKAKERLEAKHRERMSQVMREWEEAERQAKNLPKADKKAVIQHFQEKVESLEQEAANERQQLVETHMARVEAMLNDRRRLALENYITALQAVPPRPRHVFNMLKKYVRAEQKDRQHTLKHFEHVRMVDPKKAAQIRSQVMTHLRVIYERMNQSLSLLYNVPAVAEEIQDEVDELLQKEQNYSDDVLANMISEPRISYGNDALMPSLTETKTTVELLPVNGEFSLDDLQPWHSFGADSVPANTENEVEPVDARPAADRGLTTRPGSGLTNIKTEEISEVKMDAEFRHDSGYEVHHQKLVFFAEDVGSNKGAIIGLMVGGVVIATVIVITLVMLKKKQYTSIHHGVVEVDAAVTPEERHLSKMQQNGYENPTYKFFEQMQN
Series [11] in a line: Concentration ratio in cerebrospinal fluid and plasma. As to conditions: rat.
Series [12] can be described thus: Maximum time corresponding to maximum concentration after administration to rats at a dose of 0.5 mg/kg intravenously. Format: ADME, organism-based. Further details: dose 0.5 mg/kg, route intravenous. As to conditions: rat, in vivo, iv.
Series [13] has as its target T1, Amyloid-beta precursor protein. Description: Inhibition of A beta 40 peptide 100 um.
Target sequence in this assay (P05067 whole entry): as above
Series [14] in a line: Elimination phase half-life after administration to rats at a dose of 0.5 mg/kg intravenously. Format: ADME, organism-based. Further details: dose 0.5 mg/kg, route intravenous. As to conditions: rat, in vivo, iv.
The target of another series is Cytochrome P450 2C19 (Homo sapiens, UniProt P33261). The experiment in a line: Interaction with human cytochrome P450 isoform 2C19 expressed in baculovirus-insect cells. Format: ADME. The essentials: (§1)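 Microsomes from baculovirus-insect cells expressing human CYP1A2, 2C9, 2C19, 2D6 or 3A4. Compound serially diluted with an NADPH-regenerating mix (16.3 μM NADP+, 0.83 mM glucose-6-phosphate, 0.83 mM MgCl2, 0.4 U/mL G6PDH). Pre-warmed 10 min at 37 °C, then isoform-specific substrate added in 0.35 M potassium phosphate pH 7.4. Fluorometric read-out; IC50 by nonlinear regression.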

Series [15] in a line: Absolute oral bioavailability after administration to rats at a dose of 2.5 mg/kg orally. As to conditions: rat, in vivo.
Series [16] is described as follows: Area under curve after administration to rats at adose of 2.5 mg/kg orally. Format: ADME, organism-based. Further details: dose 2.5 mg/kg, route oral. As to conditions: rat, in vivo, po.
For a further series, the target named is T3, Cytochrome P450 1A2 (Homo sapiens, UniProt P05177).
T3 sequence (P05177 whole entry): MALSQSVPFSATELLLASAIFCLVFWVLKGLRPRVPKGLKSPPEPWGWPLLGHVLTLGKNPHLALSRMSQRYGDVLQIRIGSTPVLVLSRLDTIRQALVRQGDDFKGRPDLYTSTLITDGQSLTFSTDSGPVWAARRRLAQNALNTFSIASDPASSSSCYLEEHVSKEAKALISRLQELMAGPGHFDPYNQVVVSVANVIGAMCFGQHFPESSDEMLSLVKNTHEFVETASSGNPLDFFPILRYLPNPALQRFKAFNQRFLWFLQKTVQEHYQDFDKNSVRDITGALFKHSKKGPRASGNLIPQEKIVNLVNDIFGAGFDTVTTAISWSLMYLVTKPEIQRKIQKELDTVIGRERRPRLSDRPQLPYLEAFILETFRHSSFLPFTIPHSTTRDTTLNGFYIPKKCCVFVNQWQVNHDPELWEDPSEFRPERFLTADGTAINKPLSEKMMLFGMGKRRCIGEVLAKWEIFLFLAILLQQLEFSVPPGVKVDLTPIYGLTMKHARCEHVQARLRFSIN
The experiment in a line: Interaction with human cytochrome P450 isoform 1A2 expressed in baculovirus-insect cells. Format: ADME. In a few lines: (§2)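 Supersome microsomes from baculovirus-insect cells expressing human CYP1A2, 2C9, 2C19, 2D6 or 3A4 were used with isoform-specific fluorogenic substrates. Compounds were serially diluted with an NADP⁺/glucose-6-phosphate regenerating system in 0.35 M potassium phosphate, pH 7.4. Plates were prewarmed 10 min at 37 °C, reactions stopped with acetonitrile/Tris, and fluorescence read. IC50 was obtained by nonlinear regression.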

The next series has as its target Cytochrome P450 2C9 (Homo sapiens, UniProt P11712). Description: Interaction with human cytochrome P450 isoform 2C9 expressed in baculovirus-insect cells. Format: ADME. The essentials:
as §1

Another series addresses Cytochrome P450 2D6 (Homo sapiens, UniProt P10635). The experiment in a line: Interaction with human cytochrome P450 isoform 2D6 expressed in baculovirus-insect cells. Format: ADME. The essentials:
as §2

Series [17] concerns the target T4, Cytochrome P450 3A4 (Homo sapiens, UniProt P08684). Description: Interaction with human cytochrome P450 isoform 3A4 expressed in baculovirus-insect cells. Format: ADME. The essentials: as §2
A short description of series [18]: Time to achieve maximal concentration in rats after 0.2 mg/kg intravenous dose. Format: ADME, organism-based. As to conditions: rat, in vivo. Further details: dose 0.2 mg/kg, route intravenous.
A short description of series [19]: Time to achieve maximal concentration in rats after 0.5 mg/kg oral dose. Format: ADME, organism-based. Further details: dose 0.5 mg/kg, route oral. As to conditions: rat, in vivo.
The nature of series [20]: Area under curve after administration to rats at a dose of 0.2 mg/kg intravenously. Format: ADME, organism-based. Further details: dose 0.2 mg/kg, route intravenous. As to conditions: rat, in vivo, iv.
Series [21] can be described thus: Maximal concentration in rats after 0.5 mg/kg oral dose. Also on record: dose 0.5 mg/kg, route oral. Format: ADME, organism-based. As to conditions: rat, in vivo.
A short description of series [22]: Total body clearance after administration to rats at a dose of 0.2 mg/kg intravenously. Format: ADME, organism-based. Further details: dose 0.2 mg/kg, route intravenous. As to conditions: rat, in vivo, iv.
Series [23] is described as follows: Maximal concentration in rats after 0.2 mg/kg intravenous dose. Format: ADME, organism-based. Further details: dose 0.2 mg/kg, route intravenous. As to conditions: rat, in vivo.
Series [24] in a line: Area under curve after administration to rats at a dose of 0.5 mg/kg orally. Format: ADME, organism-based. Further details: dose 0.5 mg/kg, route oral. As to conditions: rat, in vivo, po.
Series [25] addresses T4, Cytochrome P450 3A4. Description: Inhibition of cytochrome P450 3A4 at 100 uM; activation observed. Format: ADME. The essentials: as §2
A short description of series [26]: Absolute oral bioavailability after administration to rats at a dose of 2.5 mg/kg orally. As to conditions: rat, in vivo. The source holds these as a separate data set.
A short description of series [27]: Area under curve after administration to rats at a dose of 0.5 mg/kg intravenously. As to conditions: rat, in vivo, iv. Format: ADME, organism-based. Also on record: dose 0.5 mg/kg, route intravenous.
Series [28] is described as follows: Area under curve after administration to rats at a dose of 2.5 mg/kg orally. As to conditions: rat, in vivo, po. Further details: dose 2.5 mg/kg, route oral. Format: ADME, organism-based.
Series [29] can be described thus: Total body clearance after administration to rats at a dose of 0.5 mg/kg intravenously. As to conditions: rat, in vivo, iv.

Cytochrome P450 2C19, sequence (P33261 whole entry, canonical isoform): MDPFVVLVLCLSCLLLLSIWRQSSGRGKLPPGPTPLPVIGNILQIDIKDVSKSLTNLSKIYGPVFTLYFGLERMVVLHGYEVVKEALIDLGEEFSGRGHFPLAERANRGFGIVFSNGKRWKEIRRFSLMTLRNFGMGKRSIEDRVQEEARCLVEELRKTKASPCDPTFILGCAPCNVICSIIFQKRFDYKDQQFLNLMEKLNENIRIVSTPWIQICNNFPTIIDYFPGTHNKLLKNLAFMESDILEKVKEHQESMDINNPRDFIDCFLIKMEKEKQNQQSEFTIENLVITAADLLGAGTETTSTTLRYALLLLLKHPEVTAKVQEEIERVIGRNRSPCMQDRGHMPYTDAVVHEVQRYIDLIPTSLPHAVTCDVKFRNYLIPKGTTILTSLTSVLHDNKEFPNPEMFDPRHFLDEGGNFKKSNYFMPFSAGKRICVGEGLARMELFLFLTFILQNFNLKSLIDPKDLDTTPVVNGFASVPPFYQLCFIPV
Cytochrome P450 2C9, sequence (P11712 whole entry, canonical isoform): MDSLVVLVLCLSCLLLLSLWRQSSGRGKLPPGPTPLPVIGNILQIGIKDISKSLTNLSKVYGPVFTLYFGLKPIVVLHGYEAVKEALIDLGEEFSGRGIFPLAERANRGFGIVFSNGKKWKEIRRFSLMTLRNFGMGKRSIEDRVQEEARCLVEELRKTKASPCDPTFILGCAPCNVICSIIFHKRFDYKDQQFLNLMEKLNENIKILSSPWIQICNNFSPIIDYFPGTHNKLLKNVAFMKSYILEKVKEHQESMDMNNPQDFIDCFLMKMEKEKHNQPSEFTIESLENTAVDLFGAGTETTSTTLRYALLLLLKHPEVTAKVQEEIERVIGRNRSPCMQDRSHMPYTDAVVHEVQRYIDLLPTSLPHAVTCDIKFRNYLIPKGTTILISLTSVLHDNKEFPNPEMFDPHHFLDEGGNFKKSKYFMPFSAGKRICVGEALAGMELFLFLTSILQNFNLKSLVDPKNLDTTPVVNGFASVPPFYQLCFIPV
T4 sequence (P08684 whole entry, canonical isoform): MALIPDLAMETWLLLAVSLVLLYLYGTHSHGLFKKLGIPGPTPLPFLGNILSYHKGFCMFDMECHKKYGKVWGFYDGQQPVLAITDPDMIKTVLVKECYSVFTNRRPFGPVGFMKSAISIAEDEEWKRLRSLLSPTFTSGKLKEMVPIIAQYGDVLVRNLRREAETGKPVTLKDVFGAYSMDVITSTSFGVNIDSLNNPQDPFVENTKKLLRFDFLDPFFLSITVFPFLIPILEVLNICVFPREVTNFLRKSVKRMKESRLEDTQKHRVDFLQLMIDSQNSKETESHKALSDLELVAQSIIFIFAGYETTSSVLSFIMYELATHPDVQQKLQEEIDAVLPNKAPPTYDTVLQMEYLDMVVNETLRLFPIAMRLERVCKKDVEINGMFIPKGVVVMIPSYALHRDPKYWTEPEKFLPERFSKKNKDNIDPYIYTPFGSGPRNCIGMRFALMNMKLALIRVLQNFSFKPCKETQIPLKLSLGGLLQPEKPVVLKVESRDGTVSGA
Cytochrome P450 2D6, sequence (P10635 whole entry, canonical isoform): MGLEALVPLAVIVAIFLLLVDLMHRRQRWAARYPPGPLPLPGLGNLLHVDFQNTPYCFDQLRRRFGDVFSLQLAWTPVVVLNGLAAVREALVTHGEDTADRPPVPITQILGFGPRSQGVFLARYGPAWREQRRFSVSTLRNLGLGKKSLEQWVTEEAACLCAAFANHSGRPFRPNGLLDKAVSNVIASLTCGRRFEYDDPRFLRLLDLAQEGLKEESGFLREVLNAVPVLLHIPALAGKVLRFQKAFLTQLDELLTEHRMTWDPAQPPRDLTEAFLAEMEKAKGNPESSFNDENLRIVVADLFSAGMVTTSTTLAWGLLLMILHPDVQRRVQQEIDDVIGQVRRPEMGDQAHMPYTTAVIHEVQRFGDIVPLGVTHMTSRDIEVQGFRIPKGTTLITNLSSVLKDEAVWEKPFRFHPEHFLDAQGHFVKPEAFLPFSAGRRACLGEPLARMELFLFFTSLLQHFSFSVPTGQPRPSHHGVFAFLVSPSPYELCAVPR

As for `O=C(O)C1(c2ccc(-c3ccc(C(F)(F)F)cc3)c(F)c2)CC1`, the figures for the Clearance in [1] and in series [3] were 0.52 mL/h and 0.9 mL/h/kg, respectively. Besides, the Absoption entry in the series with Caco-2 is reported as “High”. In addition, the half-life is 32.8 h in series [2] and 36.2 h in series [14]. Also, the figures for the concentration for half-maximal inhibition (IC50) (in [4]; against Cytochrome P450 2C19) were 111 µM and 71 µM, respectively. Further, the Cmax in [5] came out at 14400 ng/mL; in series [6] it was 54900 ng/mL. In addition, the values for the AUC in [7] and in series [16] were 575 µg/h/mL and 2613 µg/h/mL, respectively. Further, the results for the Tmax in [8] and in [12] were 4 h and 4.8 min, respectively. The inhibition was under 1% in series [9] and 55% in series [10]. The Ratio in series [11] worked out at 1.8%. Also, the Inhibition in series [13] was determined as 22%. In [15], the bioavailability worked out at 90.9%.
`CC1(C)CC(Oc2ccc(-c3ccc(C4(C(=O)O)CC4)cc3F)cc2)CC(C)(C)C1` had a Clearance in series [1] of 134 mL/h. The IC50 was 11 µM in series [4]; 26 µM at Cytochrome P450 1A2; 15 µM against Cytochrome P450 2C9; 30 µM against Cytochrome P450 2D6; 33 µM on Cytochrome P450 2C19; 27 µM at Cytochrome P450 3A4 [17]. In [10], this molecule came in with an inhibition of 97%.
`O=C(O)C1(c2ccc(-c3ccc(OC4CCC(C(F)(F)F)CC4)cc3)c(F)c2)CC1` (centres undefined): the Tmax is 0.25 h in [18] and 8 h in [19]. For the same molecule, the IC50 is 20 µM in series [4] and 17.7 µM against Cytochrome P450 2C9. The AUC in series [20] was 11 µg/h/mL; in series [24], 6 µg/h/mL. The Cmax in series [21] is 300 ng/mL; in series [23], 600 ng/mL. The molecule further gave an inhibition in series [10] of 70%. The same molecule showed a Clearance in [22] of 18.8 mL/h/kg.
Take `O=C(O)C1(c2ccc(-c3ccc(C4CCCCC4)cc3)c(F)c2)CC1`: half-maximal inhibition at Cytochrome P450 3A4 [25] (IC50) was put at 59 µM. The inhibition in series [9] amounted to 12%; in series [10], 60%.
Regarding `O=C(O)C1(c2ccc(-c3ccc(Cl)c(Cl)c3)c(F)c2)CC1`, the Clearance in series [1] is 1.5 mL/h; in [29] it was 2.9 mL/h/kg. Further, in the series with Caco-2, the Absorption entry is “High”. This molecule also displayed a T1/2 in series [2] of 20.7 h. Besides, the half-life in [2] is 20.7 h. This molecule displayed a bioavailability in series [26] of 50.2%. The concentration for half-maximal inhibition (IC50) in series [4] came out at 41 µM; against Cytochrome P450 2C9, 38 µM; on Cytochrome P450 2C19 it was 25 µM. Moreover, the values for the highest concentration (Cmax) in series [5] and in series [6] were 6100 ng/mL and 16200 ng/mL, respectively. For the same molecule, the inhibition is under 1% in [9] and 79% in [10]. The AUC is 173 µg/h/mL in series [27] and 435 µg/h/mL in series [28].
